This is an account of results in ChEMBL document CHEMBL1124406 (J Med Chem, 1989).

For assay [1], the target named is T1, Dihydrofolate reductase (Homo sapiens, UniProt P00374).
T1 sequence (P00374 whole entry): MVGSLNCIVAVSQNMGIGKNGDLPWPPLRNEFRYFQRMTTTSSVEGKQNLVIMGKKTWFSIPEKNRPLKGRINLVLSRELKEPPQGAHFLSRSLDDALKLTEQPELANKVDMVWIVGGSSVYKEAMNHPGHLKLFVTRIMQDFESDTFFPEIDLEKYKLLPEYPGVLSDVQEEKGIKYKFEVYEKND
Put plainly: Compound was tested for its inhibitory activity against dihydrofolate reductase (DHFR), isolated from MTX-resistant WI-L2 cells. It counts as cell-based.

The subject of assay [2] is L1210. Kind of assay: Compound was measured for growth inhibition of L1210 cells in the presence of hypoxanthine. It counts as functional, cell-based. The following applies: Mus musculus. The method, boiled down:
(§1)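 Reversal test of an antifolate effect on L1210 cell growth in culture. The drug is given alongside one of three supplements: thymidine alone at 10 μM, hypoxanthine alone at 100 μM, or thymidine 10 μM plus hypoxanthine 100 μM together.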

Assay [3] relates to L1210. Put plainly: Inhibition of cell growth against L1210 murine leukemia cells. The class given is functional, cell-based. The following applies: Mus musculus.
Assay [4] is filed under the species Mus musculus. Put plainly: Vmax of compound was derived from purified Folyl-polyglutamate synthase from mouse liver. Summed up: (§2)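 FPGS was partially purified from mouse liver, and the compounds were run as substrates. Km, Vmax and Vmax/Km came from the kinetic data. Vmax and Vmax/Km are expressed relative to aminopterin run in the same experiment. Each compound was tested in 2–3 experiments on different days.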

Assay [5] deals with L1210. Put plainly: Compound was measured for growth inhibition of L1210 cells in the presence of thymidine plus hypoxanthine. The class given is functional, cell-based. The following applies: Mus musculus. The method, boiled down: as §1
For assay [6], the system named is L1210. Put plainly: Compound was measured for growth inhibition of L1210 cells in the presence of thymidine. It counts as functional, cell-based. The following applies: Mus musculus. The method, boiled down: as §1
In assay [7] the test system is L1210. Kind of assay: Compound was measured for growth inhibition of L1210 cells in standard medium. It counts as functional, cell-based. The following applies: Mus musculus.
The nature of assay [8]: Inhibition of cell growth against WI-L2 cells. It counts as functional, cell-based. The following applies: Homo sapiens, WIL2.
Assay [9] is filed under the species Mus musculus. Kind of assay: Kinetic constant of compound was derived from purified Folyl-polyglutamate synthase from mouse liver. The method, boiled down:
as §2

For assay [10], the species on record is Mus musculus. Put plainly: Ratio of Vmax and Km relative to AMT. The method, boiled down: as §2

Regarding `Cc1nc(N)c2nc(CNc3ccc(C(=O)NC(CCC(=O)O)C(=O)O)cc3)cnc2n1` (centres undefined), the IC50 (in general, the point on the concentration scale where inhibition reaches its midpoint) was > 50000 nM in assay [1]; 160 nM in [2]; 42 nM in assay [3]; > 100000 nM in [5]; 130 nM in [6]; 42 nM in assay [7]. In [8], this compound displayed an IC50 of 28 nM. The Vmax in [4] came to 0.77. For the same compound, the Michaelis-Menten constant (Km) (as a rule, the substrate concentration at which the rate is half of its maximum) in assay [9] came out at 31.7 µM. For the same compound, the Ratio in assay [10] is 0.6.

Regarding `Nc1ncnc2ncc(CNc3ccc(C(=O)NC(CCC(=O)O)C(=O)O)cc3)nc12` (centres undefined), the IC50 in assay [2] was 260 nM; in [3] it was 82 nM; in assay [5], > 100000 nM; in [6], 160 nM; in assay [7] it was 82 nM; in assay [8] it was 81 nM. Besides, the Vmax in [4] was determined as 0.87. In addition, the Km in assay [9] came to 26.4 µM. The Ratio in assay [10] is 0.74.

With `CN(Cc1cnc2nc(N)nc(N)c2n1)c1ccc(C(=O)N[C@@H](CCC(=O)O)C(=O)O)cc1` [METHOTREXATE], the IC50 in [3] was 9 nM; in assay [8], 13 nM.

For `Nc1nc(N)c2nc(CNc3ccc(C(=O)N[C@@H](CCC(=O)O)C(=O)O)cc3)cnc2n1`, the Vmax in assay [4] is 1. The Michaelis-Menten constant (Km) in assay [9] turned out to be 22.8 µM. For the same compound, in assay [10], the Ratio was 1.
